Results published in article PMC2740399 (American Journal of Physiology - Cell Physiology, 2009).

What was measured:
HA-tagged hGnRHR [1] = biological target: T1, HA-tagged hGnRHR (Homo sapiens, UniProt P30968); assay: Whole cell expression of HA-hGnRHR; type: cell-based; conditions: HeLa; 18 h, 10^−7 M; not shown
T1 sequence (P30968 1-328): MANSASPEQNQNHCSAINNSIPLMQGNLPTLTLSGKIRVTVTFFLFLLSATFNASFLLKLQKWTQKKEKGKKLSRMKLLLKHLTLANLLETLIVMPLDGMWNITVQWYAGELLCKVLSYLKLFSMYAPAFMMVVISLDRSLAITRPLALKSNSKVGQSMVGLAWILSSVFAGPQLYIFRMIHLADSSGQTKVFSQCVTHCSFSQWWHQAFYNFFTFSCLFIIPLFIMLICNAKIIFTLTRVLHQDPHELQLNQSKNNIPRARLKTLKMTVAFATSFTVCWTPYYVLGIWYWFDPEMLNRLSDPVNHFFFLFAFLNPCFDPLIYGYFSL

HA-tagged h.XGnRHR [2] = assay: Internalization of anti-HA preloaded receptor; type: cell-based, human/Xenopus laevis; conditions: HeLa, 60 min, 37°C; for block of GnRH-stimulated internalization: antagonist 10^−7 M with GnRH 10^−9 M
HA-tagged hGnRHR [3] = biological target: T1, HA-tagged hGnRHR; assay: Cell surface expression / PCSE of HA-hGnRHR after 18 h ligand exposure; type: cell-based; conditions: HeLa
HA-tagged mGnRHR [4] = biological target: T2, HA-tagged mGnRHR (Mus musculus, UniProt Q01776); assay: Internalization of anti-HA preloaded receptor; type: cell-based; conditions: HeLa, 60 min, 37°C; for block of GnRH-stimulated internalization: antagonist 10^−7 M with GnRH 10^−9 M
T2 sequence (Q01776 1-327): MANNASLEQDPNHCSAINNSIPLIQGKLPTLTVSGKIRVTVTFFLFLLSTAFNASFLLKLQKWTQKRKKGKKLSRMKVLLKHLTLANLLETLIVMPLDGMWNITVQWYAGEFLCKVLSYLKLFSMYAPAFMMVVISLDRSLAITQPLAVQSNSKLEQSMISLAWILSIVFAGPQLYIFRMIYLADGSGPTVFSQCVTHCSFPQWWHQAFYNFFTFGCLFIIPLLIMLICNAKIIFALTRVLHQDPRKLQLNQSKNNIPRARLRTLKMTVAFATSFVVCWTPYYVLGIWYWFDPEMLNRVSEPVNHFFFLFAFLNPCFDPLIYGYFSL

HA-tagged h.XGnRHR [5] = assay: Whole cell expression of HA-h.XGnRHR; type: cell-based, human/Xenopus laevis; conditions: HeLa; 18 h, 10^−7 M; not shown
[6] = biological target: T3, HA-tagged h.XGnRHR (hGnRHR with added XGnRHR COOH tail) (Homo sapiens, UniProt P30968); assay: Cell surface expression / PCSE of HA-h.XGnRHR after 18 h ligand exposure; type: cell-based, human/Xenopus laevis; conditions: HeLa
T3 sequence (P30968 1-328): T1 sequence (P30968 1-328)

A261K.hGnRHR = assay: Cell surface expression of A261K.hGnRHR; type: cell-based, human; conditions: HeLa; 18 h, 10^−7 M IN3
A261K.h.XGnRHR = assay: Cell surface expression of A261K.h.XGnRHR; type: cell-based, human/Xenopus laevis; conditions: HeLa; 18 h, 10^−7 M IN3
[7] = system: GnRHR point mutants that cause hypogonadotropic hypogonadism; conditions: cited from earlier work
wild-type GnRHR = conditions: cited from earlier work
HA-tagged XGnRHR [8] = assay: Cell surface expression of HA-XGnRHR; type: cell-based, Xenopus laevis; conditions: HeLa
HA-tagged XGnRHR [9] = assay: Trafficking, anti-HA loading with agonist present; type: cell-based, Xenopus laevis; conditions: HeLa; 10^−7 M GnRH II with anti-HA, 0–60 min, 37°C
HA-tagged h.XGnRHR [10] = assay: Trafficking, anti-HA loading with agonist present; type: cell-based, human/Xenopus laevis; conditions: HeLa; 10^−7 M GnRH with anti-HA, 0–60 min, 37°C
HA-tagged mGnRHR [11] = biological target: T2, HA-tagged mGnRHR; assay: Cell surface expression of HA-mGnRHR; type: cell-based; conditions: HeLa, 10^−7 M GnRH, 37°C
HA-A261K-h.XGnRHR = assay: Trafficking, anti-HA loading with agonist present; type: cell-based, human/Xenopus laevis; conditions: HeLa; 10^−7 M GnRH with anti-HA, 0–60 min, 37°C
HA-A261K h.XGnRHR = assay: Internalization of anti-HA preloaded receptor; type: cell-based, human/Xenopus laevis; conditions: HeLa, 60 min, 37°C
Method in brief: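 HeLa cells transduced day after plating with adenovirus (1–3 pfu/nl, 6 h) carrying exofacially HA-tagged, G protein-uncoupled receptor; assayed next day. Surface receptors prelabelled 60 min with mouse anti-HA (1:200) in DMEM/2% BSA at ~21°C, washed, then treated at 37°C. Cells were fixed, permeabilized, given Alexa 488 secondary plus DAPI, and stained inclusions quantified by automated ×10 imaging. Data are 3–4 wells.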

[12] = 10^−7 M IN3, fluorescence immunohistochemistry, automated imaging

Cc1cc(C)cc(-c2[nH]c3ccc(C(C)(C)C(=O)N4CC5CCC4CC5)cc3c2[C@H](C)CNCCc2ccncc2)c1 [IN3, (2S)-2-[5-[2-(2-azabicyclo[2.2.2]oct-2-yl)-1,1-dimethy-2-oxoethyl]-2-(3,5-dimethylphenyl)-1H-indol-3-yl]-N-(2-pyridin-4-ylethyl)propan-1-amine]
whole cell expression (effect of ligand) (HA-tagged hGnRHR [1]): no measurable effect
block of GnRH-stimulated internalization (HA-tagged h.XGnRHR [2]): blocked
cell surface expression (effect of ligand) (HA-tagged hGnRHR [3]; [12]): greatly increased
PCSE (proportional cell surface expression) (HA-tagged hGnRHR [3]; 10^−7 M, increased from 1.6% (control), n = 3 experiments): 11%
PCSE increase (HA-tagged hGnRHR [3]; 10^−7 M, vs control, 'almost 7-fold'): ~7 fold
block of GnRH-stimulated internalization (HA-tagged mGnRHR [4]): blocked
whole cell expression (effect of ligand) (HA-tagged h.XGnRHR [5]): no measurable effect
cell surface expression (effect of ligand) [6, 12]: greatly increased
PCSE (proportional cell surface expression) ([6]; 10^−7 M, increased from 6.3% (control), n = 3 experiments): 17.6%
effect of IN3 on cell surface expression (A261K.hGnRHR): pronounced increase
effect of IN3 on cell surface expression (A261K.h.XGnRHR): pronounced increase
rescue of signaling [7]: “rescues” signaling via most of these mutants
signaling via wild-type GnRHR (wild-type GnRHR): increases signaling
cell surface expression after preincubation (effect of IN3) (HA-tagged XGnRHR [8]; 18 h preincubation, 10^−7 M IN3, not shown): did not alter expression

(His^5, Trp^7, Tyr^8)GnRH [GnRH II]
inclusion count (effect of agonist) (HA-tagged XGnRHR [9]): increased
time to maximal effect on cell surface expression (HA-tagged XGnRHR [8]; 10^−7 M GnRH II, 37°C): 120 min
time to significant reduction in cell surface expression (HA-tagged XGnRHR [8]; 10^−7 M GnRH II, 37°C): 10 min
reduction in cell surface expression (HA-tagged XGnRHR [8]; 10^−7 M GnRH II, 37°C, data with and without IN3 pretreatment pooled): rapid reduction

cetrorelix
block of GnRH-stimulated internalization (HA-tagged h.XGnRHR [2]): blocked
internalization (effect of peptide antagonist alone) (HA-tagged h.XGnRHR [2]; cetrorelix 10^−7 M): not increased by a peptide antagonist
block of GnRH-stimulated internalization (HA-tagged mGnRHR [4]): blocked
internalization (effect of peptide antagonist alone) (HA-tagged mGnRHR [4]; cetrorelix 10^−7 M): not increased by a peptide antagonist

gonadotropin-releasing hormone [GnRH]
internalization (effect of 10^−9 M GnRH) (HA-tagged h.XGnRHR [2]; 10^−9 M GnRH): increased
inclusion count (effect of agonist) (HA-tagged h.XGnRHR [10]): increased
internalization (effect of 10^−9 M GnRH) (HA-tagged mGnRHR [4]; 10^−9 M GnRH): increased
reduction in cell surface expression, IN3-pretreated cells (HA-tagged mGnRHR [11]; after 18 h 10^−7 M IN3): pronounced reduction
reduction in cell surface expression (HA-tagged mGnRHR [11]; no IN3 pretreatment): reduced expression
receptor distribution (effect of GnRH) (HA-A261K-h.XGnRHR): no measurable effect
internalization (effect of 10^−9 M GnRH) (HA-A261K h.XGnRHR): did not increase internalization
